Vif inh – HIV Vif inhibition; AID 602346; inhibition, % at 7.49 µM; HEK293T cells, Vif self-association by quenched fluorescence, imaging, 24 h; 0.35% of 340,000 active; in the data active = inhibition above about 50%, passing the limit was not always enough; inconclusive = no clear call, values can overlap the other calls; inactive = below about 31%
T cell HTS – T cell immune modulators affecting CD8 T cell-vesicle binding | 2C CD8+ T cell-vesicle binding, flow cytometry; stronger effect = lower value | AID 2052 | response (vesicle binding), % at 7 µM | 0.068% of 330,000 active;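 active = response, share of CD8 T cells binding vesicles, and their 90th percentile fluorescence all below set limits, cut at about 80% in these data, passing the limit was not always enough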;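 note: values below 100% mean blocked vesicle binding to the CD8+ T cells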
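Benchmarks: naked versus QL9-loaded vesicles / Assay system: purified 2C TCR transgenic mouse naive CD8+ T cells / Technique: high-throughput flow cytometry with anti-B7-1 and anti-CD8 staining / Timing: Cell–vesicle co-incubation 1.5 h at 37 °C, staining 20 min on ice / Read-out: percent CD8+ FL2 mean versus row control / Probe or stimulus: QL9-loaded Drosophila micro-vesicles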
Myeloid diff MLP – promotes myeloid progenitor differentiation. ER-HoxA9 myeloid progenitors, lysozyme-GFP differentiation, flow cytometry. calls only at 10 µM. 1% of 360,000 active. AID 624256;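 active = normalized GFP-positive differentiation at or above the plate's own cutoff, the solvent-only control mean plus 3 SD; inconclusive = no clear call, values can overlap the other calls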;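 note: cells exposed to compound for four days before flow analysis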
CASP6 VEID inh – blocks human caspase-6 cleavage activity; purified caspase-6, Z-VEID-R110 cleavage fluorescence; inhibition, % at 12.5 µM; 0.53% of 350,000 active;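 active = mean inhibition across replicates at least about 35%, with every replicate also reaching that limit, limit read from the data; inconclusive = only one of the two criteria met; inactive = neither criterion met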
Target sequence (P55212 24-179 limits assumed): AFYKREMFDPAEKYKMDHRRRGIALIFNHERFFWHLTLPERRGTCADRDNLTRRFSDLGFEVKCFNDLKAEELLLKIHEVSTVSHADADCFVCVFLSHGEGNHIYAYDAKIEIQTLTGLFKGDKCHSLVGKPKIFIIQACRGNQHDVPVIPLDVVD
Target sequence (P55212 194-293 limits assumed): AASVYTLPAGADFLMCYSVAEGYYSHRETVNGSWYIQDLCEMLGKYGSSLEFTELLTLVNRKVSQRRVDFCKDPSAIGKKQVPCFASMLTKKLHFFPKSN
Myeloid diff CP1 – promotes myeloid progenitor differentiation | shares compounds with Myeloid diff MLP | ER-HoxA9 myeloid progenitors, GFP/Mac1 double-positive flow | calls only | 2% of 2,300 active | AID 651706;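 active = share of green or green-and-red cells above 9 and 9% in run 1 or 4 and 3% in run 2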
GFP autofluor – counter-screen for myeloid differentiation promoters: compound fluorescence; ER-HoxA9 myeloid progenitors, no estrogen, GFP autofluorescence flow cytometry; vehicle wells 0%, positive control 100%; 7.4% of 2,300 active; fluorescence response, % (no concentration beside the values); AID 651707; shares compounds with Myeloid diff MLP;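 active = over 5% cells positive for green fluorescent reporter, or over 2% positive for both it and APC stain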
Of the large screens only hits and unclear results are named; the others gave an inactive call (follow-up assays come after a bar, where shown). Most compounds without a hit are left out; they make up all but 1.4% or so of the library.

COc1cccc(S(=O)(=O)Nc2ccc3c(c2)[C@@H]2C[C@@H](CC(=O)NC4CCCCC4)O[C@@H](CO)[C@@H]2O3)c1	none (no result: Vif inh, T cell HTS, Myeloid diff MLP)
COCOCCn1cc(CN2CCS(=O)(=O)N(Cc3ccc(-c4ccc(Cl)cc4)cc3)C(CC(C)C)C2=O)nn1 (centres undefined)	Myeloid diff MLP active (no result: T cell HTS) | Myeloid diff CP1 inactive | GFP autofluor inactive
C[C@@H]1CN([C@H](C)CO)C(=O)Cc2cc(NS(=O)(=O)c3cn(C)cn3)ccc2O[C@@H]1CN(C)Cc1ccc(C(=O)Nc2ccccc2N)cc1	none (no result: Vif inh, T cell HTS, Myeloid diff MLP)
Cc1ccccc1NS(=O)(=O)c1ccc(OCC(=O)N2CCCCC2)cc1	Myeloid diff MLP active (no result: Vif inh) | Myeloid diff CP1 inactive | GFP autofluor inactive
COCCn1ccc2c(OCC(=O)Nc3cc(OC)ccc3OC)cccc2c1=O	Myeloid diff MLP active | Myeloid diff CP1 inactive | GFP autofluor inactive
O=C(O)COc1ccccc1/C=C1\SC(=S)N(NC(=O)c2ccccc2O)C1=O	none
Cc1occc1C(=O)NCCCCc1ccccc1	none (no result: CASP6 VEID inh)
CCOc1ccc(N(CC(=O)Nc2ccc(C)cc2)S(=O)(=O)c2c(C)noc2C)cc1	Myeloid diff MLP active | Myeloid diff CP1 inactive | GFP autofluor inactive
Cn1cc(-c2cccc(C(F)(F)F)c2)cc(C#N)c1=O	Myeloid diff MLP active | Myeloid diff CP1 inactive | GFP autofluor inactive
CCCC#Cc1cnc2c(c1)C(=O)N([C@@H](C)CO)C[C@@H](C)[C@@H](CN(C)C(=O)c1cccnc1)O2	none (no result: Vif inh, T cell HTS, Myeloid diff MLP)
CC1(C)CC(=O)C/C(=N/NC(=O)c2ccc(-c3ccccc3)cc2)C1	Myeloid diff MLP active | Myeloid diff CP1 inactive | GFP autofluor 5.2
O=C(c1ccc(S(=O)(=O)N2CCCCC2)cc1)N1CCN(CCN2C(=O)c3cccc4cccc(c34)C2=O)CC1	Myeloid diff MLP active | Myeloid diff CP1 inactive | GFP autofluor inactive
CCS(=O)(=O)N[C@@H]1C=C[C@H](CC(=O)NC2Cc3ccccc3C2)O[C@H]1CO	none (no result: Vif inh, T cell HTS, Myeloid diff MLP)
COc1ccc(/C=C2\C(=O)N(Cc3ccc(F)cc3)CC(=O)N2Cc2ccccc2)cc1	none (no result: CASP6 VEID inh)
O=C(NCCc1c[nH]c2ccccc12)c1ccc([N+](=O)[O-])o1	Myeloid diff MLP active (no result: T cell HTS) | Myeloid diff CP1 inactive | GFP autofluor inactive
Cc1ccc(-c2csc(NC(=O)/C=C/c3cccs3)n2)cc1C	none | Myeloid diff CP1 inactive | GFP autofluor inactive
CCCc1[nH]n(-c2ccc(F)cc2)c(=O)c1C=Nc1cccc(F)c1	none (no result: CASP6 VEID inh) | Myeloid diff CP1 inactive | GFP autofluor inactive
COc1cccc(-n2cc(CN(C)Cc3nc(Cc4cccc(F)c4)no3)cn2)c1	none | Myeloid diff CP1 inactive | GFP autofluor inactive
O=S(=O)(N/N=C\C=C\c1ccccc1)c1ccc(Cl)cc1	none (no result: Vif inh, CASP6 VEID inh) | Myeloid diff CP1 inactive | GFP autofluor inactive
COc1ccc2cc(C#N)c(SCC(=O)NNC(=O)Cc3ccccc3)nc2c1	none (no result: CASP6 VEID inh)
CO[C@H]1CN(C)C(=O)c2cc(NS(=O)(=O)CC(F)(F)F)ccc2OC[C@H](C)N(Cc2cccnc2)C[C@H]1C	none (no result: Vif inh, T cell HTS, Myeloid diff MLP)
COCC(=O)Nc1ccc2c(c1)OC[C@H](C)N(Cc1ccncc1)C[C@H](C)[C@@H](OC)CN(C)C2=O	none (no result: Vif inh, T cell HTS, Myeloid diff MLP)
CCN(CC)C(=O)CSc1nnc([C@@H](NC(=O)OC(C)(C)C)C(C)C)o1	none (no result: CASP6 VEID inh) | Myeloid diff CP1 inactive | GFP autofluor inactive
COc1ccc(N2C(=O)CC(NCCNc3ccc([N+](=O)[O-])cn3)C2=O)cc1 (centres undefined)	none (no result: CASP6 VEID inh) | Myeloid diff CP1 inactive | GFP autofluor inactive
COc1ccc(-c2csc(NC3CCCCC3)n2)c(OC)c1	Myeloid diff MLP active | Myeloid diff CP1 inactive | GFP autofluor inactive
COc1cccc(C#Cc2cnc3c(c2)C(=O)N([C@H](C)CO)C[C@H](C)[C@@H](CN(C)C(C)=O)O3)c1	none (no result: Vif inh, T cell HTS, Myeloid diff MLP)
CN1CCCC1CCNc1ccc2c(=O)c3ccccc3oc2c1 (centres undefined)	none
Cc1cc(OCC[N+]2(C)CCCCC2)nc2ccccc12	none (no result: CASP6 VEID inh) | Myeloid diff CP1 inactive | GFP autofluor inactive
Cc1ccc2cc(C#N)c(SCC(=O)NNC(=O)Cc3ccccc3)nc2c1	Myeloid diff MLP active (no result: T cell HTS, CASP6 VEID inh) | Myeloid diff CP1 inactive | GFP autofluor inactive
O=C(C1CCC(=O)N(C2CCCC2)C1)N1CCN(c2ccc(Cl)cc2)CC1 (centres undefined)	none
NS(=O)(=O)c1ccc(NC(=S)NCc2ccccc2Cl)cc1	none (no result: CASP6 VEID inh) | Myeloid diff CP1 inactive | GFP autofluor inactive
CC1(C)N=C(N)NC(Nc2ccc(Br)cc2)=N1	Myeloid diff MLP active (no result: CASP6 VEID inh) | Myeloid diff CP1 inactive | GFP autofluor inactive
Cc1cc(NC2CCCCC2)nc2ccccc12	none
COc1ccccc1CCNC(=O)c1ccoc1C	Myeloid diff MLP active (no result: CASP6 VEID inh) | Myeloid diff CP1 inactive | GFP autofluor inactive
COc1ccc2c3c([nH]c2c1)[C@H](CO)N(Cc1ccncc1)CC31CCN(Cc2ccc(-c3ccccn3)cc2)CC1	none (no result: Vif inh, T cell HTS, Myeloid diff MLP)
CCOc1ccccc1Nc1nc2ccc(C)cc2n2cnnc12	Myeloid diff MLP active (no result: T cell HTS) | Myeloid diff CP1 active | GFP autofluor inactive
COc1ccc(CNC(=O)Cn2c(=O)oc3ccccc32)cc1OC	none (no result: CASP6 VEID inh) | Myeloid diff CP1 inactive | GFP autofluor inactive
O=C1CSC(=Nc2ccc(F)cc2)N1	Myeloid diff MLP active | Myeloid diff CP1 inactive | GFP autofluor inactive
CC1(C)Cc2c(cnn2-c2ccccc2)C(NC(=O)C2(C(N)=O)CC2)C1 (centres undefined)	Myeloid diff MLP active | Myeloid diff CP1 inactive | GFP autofluor inactive
CN(C)C(=O)C[C@H]1C=C[C@H](NC(=O)C2CCC2)[C@@H](CO)O1	none (no result: Vif inh, T cell HTS, Myeloid diff MLP)
N#C/C(=N\Nc1ccc(S(=O)(=O)N2CCc3ccccc32)cc1)C(N)=S	Myeloid diff MLP active (no result: CASP6 VEID inh) | Myeloid diff CP1 inactive | GFP autofluor inactive
COc1ccccc1NS(=O)(=O)c1cccc(C(=O)NC2CCN(Cc3ccccc3)CC2)c1	none (no result: CASP6 VEID inh)
CCOC(=O)c1cnc(SCc2nc(N)nc(Nc3ccc(C)cc3)n2)nc1N	none (no result: CASP6 VEID inh) | Myeloid diff CP1 inactive | GFP autofluor inactive
N#Cc1c(NC(=O)CCn2cnc3ccccc3c2=O)oc(-c2ccccc2)c1-c1ccccc1	none (no result: CASP6 VEID inh) | Myeloid diff CP1 inactive | GFP autofluor inactive
COc1cccc(CNC(=O)C(CCSC)NS(=O)(=O)c2ccc3c(c2)oc(=O)n3C)c1 (centres undefined)	none (no result: CASP6 VEID inh) | Myeloid diff CP1 inactive | GFP autofluor 5.8
COc1ccccc1NC(=O)CSc1nnnn1-c1ccc2c(c1)OCO2	none | Myeloid diff CP1 inactive | GFP autofluor inactive
O=C(NCc1ccc(F)cc1)C(c1ccccc1)c1ccccc1	none
O=C(N/N=C/c1cccc(O)c1)c1ccc(COc2cccc3cccnc23)cc1	Myeloid diff MLP active | Myeloid diff CP1 inactive | GFP autofluor inactive
CSCC[C@H](NC(=O)C1CCN(S(=O)(=O)c2ccc(C)cc2)CC1)C(=O)NCc1ccco1	Myeloid diff MLP active (no result: CASP6 VEID inh) | Myeloid diff CP1 inactive | GFP autofluor inactive
Cc1ccc(C(=O)Nc2cccc(C(=O)N/N=C/c3ccc(O)cc3)c2)cc1	Myeloid diff MLP active (no result: CASP6 VEID inh) | Myeloid diff CP1 inactive | GFP autofluor inactive
Cc1occc1C(=O)N/N=C/c1ccc(-c2ccccc2)cc1	none
O=C1c2ccccc2C(=O)C1Cc1cccc2ccccc12	none | Myeloid diff CP1 inactive | GFP autofluor inactive
CS(=O)(=O)N1CC2(C1)[C@H](c1ccccc1)[C@H](CO)N2CC1CC1	none (no result: Vif inh, T cell HTS, Myeloid diff MLP)
CC(C)(C)C(=O)Nc1nc2c(s1)CN(Cc1ccccc1)CC2	none | Myeloid diff CP1 inactive | GFP autofluor inactive

High-throughput results as filed in PubChem.
